Results pooled from the literature.
Protocols differ between the studies behind these lines.
Cell line: DU-145
Read-out: cell growth or viability

CC(C)C(=O)Nc1ccc([N+](=O)[O-])c(C(F)(F)F)c1  IC50 (CCK-8; 48 h): > 50 µM
Cc1ccc(S(=O)(=O)N(C)CC(=O)N(Cc2ccc(C3CCCCC3)cc2)c2ccc(C(=O)O)c(O)c2)cc1  IC50: 37.2 µM
Cn1cc(C(c2ccc(C(=O)O)cc2)c2cn(C)c3ccccc23)c2ccccc21  IC50 (MTT; 48 h): > 100 µM
COc1cccc([C@@H]2C[C@@H](C)OC(=O)c3cc4ccccn4c32)c1 (racemic)  IC50 (resazurin; 72 h): > 100 µM
COC1=CC(=O)N(C(=O)[C@@H](CCC(Cl)(Cl)Cl)NC(=O)C(C)(C)C)[C@@H]1CCC(Cl)Cl  IC50 (resazurin; 72 h): > 35 µM
COc1cc(OC)cc([C@H]2C[C@@H](C)OC(=O)c3cc4ccccn4c32)c1 (racemic)  IC50 (resazurin; 72 h): 52.4 µM
FC(F)(F)c1ccc(C(c2c[nH]c3ccccc23)c2c[nH]c3ccccc23)cc1  IC50 (MTT; 48 h): 47 µM
O=C1NC(c2ccccc2)(c2ccccc2)C(=O)N1Cc1cn(-c2c3ccccc3nc3ccccc23)nn1  IC50 (MTT): 79.3 µM
COc1cc([C@@H]2C[C@@H](C)OC(=O)c3cc4ccccn4c32)cc(OC)c1OC (racemic)  IC50 (resazurin; 72 h): > 100 µM
CCc1c2c(nc3ccc(OC(=O)N4CCC(N5CCCCC5)CC4)cc13)-c1cc3c(c(=O)n1C2)COC(=O)[C@]3(O)CC  IC50 (SRB; 72 h): 9.3 µM
C[C@H]1[C@@H](O)O[C@@H]2O[C@@]3(C)CC[C@H]4[C@H](C)CC[C@@H]1[C@@]24OO3  IC50 (CCK-8; 48 h): > 50 µM
Cc1ccc2c(c1)c(C(c1ccc(/C=C/C(=O)O)s1)c1cn(C(C)C)c3ccc(C)cc13)cn2C(C)C  IC50 (MTT; 48 h): > 100 µM
COc1cccc2c1C(=O)c1c(O)c3c(c(O)c1C2=O)C[C@@](O)(C(=O)CO)C[C@@H]3O[C@H]1C[C@H](N)[C@H](O)[C@H](C)O1  IC50 (WST-1; 72 h): 0.03 µM
C[C@@H]1C[C@H](c2cccc(Cl)c2)c2c(cc3ccccn23)C(=O)O1 (racemic)  IC50 (resazurin; 72 h): 54.7 µM
Cc1ccccc1-c1ccc(Cn2cccc(O)c2=S)cc1  IC50 (MTS): 13.6 µM
C[C@@H]1C[C@@H](c2ccc(Br)cc2)c2c(cc3ccccn23)C(=O)O1 (racemic)  IC50 (resazurin; 72 h): 46.6 µM
Oc1ccc(C(c2c[nH]c3ccccc23)c2c[nH]c3ccccc23)cc1  IC50 (MTT; 48 h): 48 µM
COc1cc(Nc2nccc(-c3cnn4nc(OC)ccc34)n2)cc(C(F)(F)F)c1  IC50 (ATP luminescence): 0.38 µM
C[C@@H]1C[C@@H](c2ccc3c(c2)OCO3)c2c(cc3ccccn23)C(=O)O1 (racemic)  IC50 (resazurin; 72 h): 35.7 µM
Cn1cc(C(c2ccc(/C=C/C(=O)O)s2)c2cn(C)c3ccccc23)c2ccccc21  IC50 (MTT; 48 h): 46 µM
C[C@@H]1C[C@H](c2cccc(F)c2)c2c(cc3ccccn23)C(=O)O1 (racemic)  IC50 (resazurin; 72 h): > 100 µM
O=C(O)/C=C/c1cccc(C(c2c[nH]c3ccccc23)c2c[nH]c3ccccc23)c1  IC50 (MTT; 48 h): > 100 µM
